Experimental data collected from several papers.
Lines come from different studies, so protocols differ.
Read-out: cell growth or viability

SMILES | cell line | test | conditions | endpoint | value
C[C@@H]1CC[C@@H]([C@](C)(O)CNCc2cccc3ccccc23)[C@H](OCc2ccccc2)C1 | HeLa | MTT | 30 µM, 72 h | inhibition | 86.8%
Cc1c(C(=O)O)ccc2c3n(nc12)[C@@H]1[C@H](C3)N(CC2CC2)[C@@]2(C(=O)Nc3cc(Cl)ccc32)[C@H]1c1cccc(Cl)c1F | U2OS | resazurin |  | GI50 | > 2 µM
C=C(C)[C@@H]1CC[C@@H](C)C[C@H]1OCc1ccc(OC)cc1 | HeLa | MTT | 30 µM, 72 h | inhibition | 54%
Cc1nc(N(C)c2ccc3c(c2)/C(=C/c2ccccc2Cl)C(=O)N3C)c2ccccc2n1 | H22 | MTT |  | IC50 | 8.98 µM
COc1ccc(CNC[C@](O)(COCc2ccc(OC)cc2)[C@@H]2CC[C@@H](C)C[C@H]2OCc2ccc(OC)cc2)cc1 | HeLa | MTT | 10 µM, 72 h | inhibition | 96.9%
O=C(/C=C/c1cccc(F)c1)Nc1cc(-c2ccnc(N3CCC(O)CC3)c2)ccn1 | HeLa | MTT | 5 µM | inhibition | 85%
C#Cc1nc(C2=C(C)C(OC(=O)CCC)/C(=N/OC(=O)CCC)C2)cs1 (centres unmarked) | U2OS |  |  | CC50 | 5.95 µM
C=C(COCc1ccc(OC)cc1)[C@@H]1CC[C@@H](C)C[C@H]1OCc1ccc(OC)cc1 | HeLa | MTT | 10 µM, 72 h | inhibition | 39.2%
O=C(C=Cc1ccccc1)Nc1cccc(-c2ccnc(N3CCC(O)CC3)c2)c1 | HeLa | MTT | 5 µM | inhibition | 55.7%
Cc1nc(Nc2ccc3c(c2)/C(=C/c2ccccc2Cl)C(=O)N3)c2ccccc2n1 | H22 | MTT |  | IC50 | 2.14 µM
Cc1cc(NC(=O)C=Cc2ccccc2)cc(-c2ccnc(N3CCC(O)CC3)c2)c1 | HeLa | MTT | 5 µM | inhibition | 26.6%
COc1cc2ncnc(Nc3ccc4c(c3)/C(=C/c3cccc(Cl)c3)C(=O)N4C)c2cc1OC | H22 | MTT |  | IC50 | 3.84 µM
CCN1[C@@H](C(=O)NC23CCC(C(=O)O)(CC2)CC3)[C@H](c2cccc(Cl)c2F)[C@]2(C(=O)Nc3cc(Cl)ccc32)C12CCCCC2 | U2OS | resazurin | 72 h | GI50 | 0.703 µM
Cc1nc(N(Cc2ccccc2)c2ccc3c(c2)/C(=C/c2ccccc2)C(=O)N3Cc2ccccc2)c2ccccc2n1 (mixture of isomers) | H22 | MTT |  | IC50 | 0.88 µM
Cc1cccc(/C=C/C(=O)Nc2cc(-c3ccnc(N4CCC(O)CC4)c3)ccn2)c1 | HeLa | MTT | 5 µM | inhibition | 74.2%
C[C@@H]1CC[C@@H]([C@](C)(O)Cn2cnc3ccccc32)[C@H](OCc2ccccc2)C1 | HeLa | MTT | 10 µM, 72 h | inhibition | 32.1%
O=C(/C=C/c1ccc(F)cc1)Nc1cc(-c2ccnc(N3CCC(O)CC3)c2)ccn1 | HeLa | MTT | 5 µM | inhibition | 81.5%
C=CC(=O)NC1CCN(c2ncc3ncnc(Nc4ccc(Oc5ccc6c(c5)ncn6C)c(C)c4)c3n2)CC1 | LS-411N |  |  | EC50 | 0.0116 µM
C[C@@H]1CC[C@@H]([C@](C)(O)CNCc2cccc(F)c2)[C@H](OCc2ccccc2)C1 | HeLa | MTT | 10 µM, 72 h | inhibition | 72.5%
Cc1cccc(/C=C/C(=O)Nc2cccc(-c3ccnc(N4CCC(CO)CC4)c3)c2)c1 | HeLa | MTT | 5 µM | inhibition | 56.2%
